From ChEMBL document CHEMBL1944586, “Malaria-infected mice are completely cured by one 6 mg/kg oral dose of a new monomeric trioxane sulfide combined with mefloquine” (J Med Chem, 2012)

Assays:
Plasmodium berghei [1] = experiment: Antimalarial activity against Plasmodium berghei ANKA infected in C57BL/6 mouse assessed as host survival at 100 mg/kg, po administered 24 hrs post-infection (reference value: 6.8 days); format: functional
Plasmodium falciparum = experiment: Antimalarial activity against Plasmodium falciparum NF54; format: functional, organism-based
Mus musculus = experiment: Toxicity in Plasmodium berghei ANKA infected C57BL/6 mouse assessed as effect on longevity at 100 mg/kg, po administered 24 hrs post-infection measured after 3 days; format: organism-based; design: dose 100 mg/kg, route oral; settings: in vivo, 72 h
Plasmodium berghei [2] = experiment: Antimalarial activity against Plasmodium berghei ANKA infected in C57BL/6 mouse assessed as host survival at 15 mg/kg, po administered 24 hrs post-infection (reference value: 6.8 days); format: functional
Plasmodium berghei [3] = experiment: Antimalarial activity against Plasmodium berghei ANKA infected in C57BL/6 mouse assessed as host survival at 18 mg/kg, po administered 24 hrs post-infection (reference value: 6.8 days); format: functional
Plasmodium berghei [4] = experiment: Antimalarial activity against Plasmodium berghei ANKA infected in C57BL/6 mouse assessed as decrease in parasitemia at 15 mg/kg, po administered 24 hrs post-infection measured after 3 days by Giemsa microscopy relative to vehicle treated control; format: functional; design: scale not given: the % may be the effect or the level left
Procedure, shortened: (§1)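 Male C57BL/6J mice, 5 weeks old, about 20 g, infected i.p. on day 0 with 5 × 10⁷ P. berghei ANKA-parasitized erythrocytes. At 24 h post-infection, four mice per group received one oral dose in 7:3 Tween 80:ethanol diluted in water: trioxane 6 mg/kg plus mefloquine HCl 18 mg/kg, or trioxane 7.5 mg/kg plus mefloquine HCl 15 mg/kg. Untreated infected controls were included. Blood parasitemia was read by Giemsa microscopy.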

Plasmodium berghei [5] = experiment: Antimalarial activity against Plasmodium berghei ANKA infected in C57BL/6 mouse assessed as decrease in parasitemia at 18 mg/kg, po administered 24 hrs post-infection measured after 3 days by Giemsa microscopy relative to vehicle treated control; format: functional; design: scale not given: the % may be the effect or the level left; procedure, shortened: as §1

In the case of `CSc1cccc(NC(=O)CC[C@H]2O[C@@H]3O[C@@]4(C)CC[C@H]5[C@H](C)CC[C@@H]([C@H]2C)[C@@]35OO4)c1`, the Survival (Plasmodium berghei [1]) is reported as 15 days, the EC50 (Plasmodium falciparum) is reported as 9.1 nM and the Activity (Mus musculus) is reported as “Non-toxic”.

For `CSc1cc(NC(=O)CC[C@H]2O[C@@H]3O[C@@]4(C)CC[C@H]5[C@H](C)CC[C@@H]([C@H]2C)[C@@]35OO4)cc(SC)c1`, the Survival (Plasmodium berghei [1]) was 7.5 days, the EC50 (Plasmodium falciparum) was 6.5 nM and the Activity (Mus musculus) was “Non-toxic”.

`C[C@H]1[C@@H](CCC(=O)Nc2cccc([S@+](C)[O-])c2)O[C@@H]2O[C@@]3(C)CC[C@H]4[C@H](C)CC[C@@H]1[C@@]24OO3` showed an EC50 (Plasmodium falciparum) of 23 nM.

`C[C@H]1[C@@H](CCC(=O)Nc2cccc([S@@+](C)[O-])c2)O[C@@H]2O[C@@]3(C)CC[C@H]4[C@H](C)CC[C@@H]1[C@@]24OO3` was tested, and the EC50 (Plasmodium falciparum) was 29 nM.

For `C[C@H]1[C@@H](CCC(=O)Nc2cccc(S(C)(=O)=O)c2)O[C@@H]2O[C@@]3(C)CC[C@H]4[C@H](C)CC[C@@H]1[C@@]24OO3`, the EC50 (Plasmodium falciparum) was 21 nM.

In the case of `O[C@@H](c1cc(C(F)(F)F)nc2c(C(F)(F)F)cccc12)[C@H]1CCCCN1` (relative stereo) [(S,R)-MEFLOQUINE], the Survival (Plasmodium berghei [2]) is reported as 15.5 days, the Survival (Plasmodium berghei [3]) is reported as 19.8 days and the Activity (Plasmodium berghei [4]) is reported as >99.9%. For the same compound, the Activity (Plasmodium berghei [5]) was >99.9%.

`C[C@@H]1CC[C@H]2[C@@H](C)C(=O)O[C@@H]3O[C@@]4(C)CC[C@@H]1[C@]32OO4` [ARTEMISININ] was tested, and the EC50 (Plasmodium falciparum) was 10 nM.

In the case of `CCCCN(CCCC)CC(O)c1cc(Cl)cc2c1-c1ccc(Cl)cc1/C2=C/c1ccc(Cl)cc1` (stereo not given) [LUMEFANTRINE], the Activity (Plasmodium berghei [5]) is reported as >99.9%.
